From ChEMBL document CHEMBL1139875, “Discovery of 4-aminobutyric acid derivatives possessing anticonvulsant and antinociceptive activities: a hybrid pharmacophore approach” (2007)
Calls of active or inactive are those of the source. No cut-off for these calls is given here.

System: Mus musculus
Test: Anticonvulsant activity in Swiss Albino mouse at 300 mg/kg, ip after 4 hrs by scPIC test
Type: functional, organism-based
Design: dose 300 mg/kg
Procedure, shortened: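 Mice (Swiss, 20-25 g) given i.p. doses of 30, 100 and 300 mg/kg under ADD program protocols, three per group, examined at 0.5 and 4 h in MES, scPTZ, scSTY or scPIC seizure tests. Value is the minimum dose protecting half or more of the mice.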

O=C(O)CCCNC(=O)N/N=C1\C(=O)Nc2ccccc21
Activity: Active
